Measurements: ChEMBL document CHEMBL1828592, “Synthesis and anti-microbial activity of some 1- substituted amino-4,6-dimethyl-2-oxo-pyridine-3-carbonitrile derivatives” (2011)
Activity calls are given as the source filed them. No cut-off for these calls is given here.

Columns and labels:
Staphylococcus aureus [1] = assay: Antibacterial activity against Staphylococcus aureus RCMB 000106 at 10 mg/ml after 24 hrs by diffusion agar technique; assay type: functional; details: for zone of inhibition at 10000 µg/mL: RCMB 000106, 24 h, read-out: IZ
Summary of the method: (§1)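 Agar well diffusion: 24 h bacterial culture pellets (approx. 10^4–10^6 CFU/mL) spread on nutrient agar, pH 7.0. Wells (6 mm) loaded with 100 μL sample at 10 mg/mL in DMSO; DMSO control. Incubated 37 °C, 24 h. Inhibition zone (mm, beyond well) measured three times by caliper and averaged; three runs per strain; mean ± SD.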

Bacillus subtilis [2] = assay: Antibacterial activity against Bacillus subtilis RCMB 000107 at 10 mg/ml after 24 hrs by diffusion agar technique; assay type: functional; details: for zone of inhibition at 10000 µg/mL: RCMB 000107, 24 h, read-out: IZ; summary of the method: as §1
Pseudomonas aeruginosa [3] = assay: Antibacterial activity against Pseudomonas aeruginosa RCMB 000102 at 10 mg/ml after 24 hrs by diffusion agar technique; assay type: functional; details: for zone of inhibition at 10000 µg/mL: RCMB 000102, 24 h, read-out: IZ; summary of the method: as §1
Escherichia coli [4] = assay: Antibacterial activity against Escherichia coli RCMB 000103 at 10 mg/ml after 24 hrs by diffusion agar technique; assay type: functional; details: for zone of inhibition at 10000 µg/mL: RCMB 000103, 24 h, read-out: IZ; summary of the method: as §1
Aspergillus fumigatus [5] = assay: Antifungal activity against Aspergillus fumigatus RCMB 002003 at 10 mg/ml after 3 to 4 days by agar well diffusion method; assay type: functional; details: for zone of inhibition at 10000 µg/mL: read-out: IZ
Summary of the method: (§2)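 Patient-isolated fungi, purified by single-spore isolation, were grown 3–4 days in Sabouraud dextrose broth to about 10^5 CFU/mL. 0.1 mL was spread on Sabouraud dextrose agar. Wells were sealed at the bottom with 0.8% soft agar and loaded with 100 μL sample (10 mg/mL, DMSO); DMSO was the control. Incubated 30 °C, 3–4 days. Zone read three times by caliper and averaged; mean ± SD.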

Geotrichum candidum [6] = assay: Antifungal activity against Geotrichum candidum RCMB 052006 at 10 mg/ml after 3 to 4 days by agar well diffusion method; assay type: functional; details: for zone of inhibition at 10000 µg/mL: read-out: IZ; summary of the method: as §2
Candida albicans [7] = assay: Antifungal activity against Candida albicans RCMB 005002 at 10 mg/ml after 3 to 4 days by agar well diffusion method; assay type: functional; details: for zone of inhibition at 10000 µg/mL: read-out: IZ; summary of the method: as §2
[8] = system: Syncephalastrum racemosum; assay: Antifungal activity against Syncephalastrum racemosum RCMB 005003 at 10 mg/ml after 3 to 4 days by agar well diffusion method; assay type: functional, organism-based; summary of the method: as §2
Aspergillus fumigatus [9] = assay: Antifungal activity against Aspergillus fumigatus RCMB 002003 at 30 ug/ml after 3 to 4 days by agar well diffusion method; assay type: functional; details: read-out: IZ
Summary of the method: (§3)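 Reference antifungal tested at 30 μg/mL, 100 μL per well, on Sabouraud dextrose agar spread with 0.1 mL of a fungal culture at about 10^5 CFU/mL. Wells were bottom-sealed with 0.8% soft agar. Incubated 30 °C, 3–4 days. Inhibition zone (mm) measured three times by caliper and averaged; mean ± SD.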

Geotrichum candidum [10] = assay: Antifungal activity against Geotrichum candidum RCMB 052006 at 30 ug/ml after 3 to 4 days by agar well diffusion method; assay type: functional; details: read-out: IZ; summary of the method: as §3
Candida albicans [11] = assay: Antifungal activity against Candida albicans RCMB 005002 at 30 ug/ml after 3 to 4 days by agar well diffusion method; assay type: functional; details: read-out: IZ; summary of the method: as §3
[12] = system: Syncephalastrum racemosum; assay: Antifungal activity against Syncephalastrum racemosum RCMB 005003 at 30 ug/ml after 3 to 4 days by agar well diffusion method; assay type: functional; details: read-out: IZ; summary of the method: as §3
Staphylococcus aureus [13] = assay: Antibacterial activity against Staphylococcus aureus RCMB 000106 at 30 ug/ml after 24 hrs by diffusion agar technique; assay type: functional; details: RCMB 000106, 24 h, read-out: IZ
Summary of the method: (§4)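 Reference antibiotic tested at 30 μg/mL, 100 μL per 6 mm well in agar diffusion on nutrient agar (pH 7.0) seeded with approx. 10^4–10^6 CFU/mL bacteria. Incubated 37 °C for 24 h. Inhibition zone beyond well diameter (mm) read by caliper in triplicate and averaged; mean ± SD.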

Bacillus subtilis [14] = assay: Antibacterial activity against Bacillus subtilis RCMB 000107 at 30 ug/ml after 24 hrs by diffusion agar technique; assay type: functional; details: RCMB 000107, 24 h, read-out: IZ; summary of the method: as §4
Pseudomonas aeruginosa [15] = assay: Antibacterial activity against Pseudomonas aeruginosa RCMB 000102 at 30 ug/ml after 24 hrs by diffusion agar technique; assay type: functional; details: RCMB 000102, 24 h, read-out: IZ; summary of the method: as §4
Escherichia coli [16] = assay: Antibacterial activity against Escherichia coli RCMB 000103 at 30 ug/ml after 24 hrs by diffusion agar technique; assay type: functional; details: RCMB 000103, 24 h, read-out: IZ
Summary of the method: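 Agar well diffusion on nutrient agar (pH 7.0) spread with centrifuged bacterial pellets from a 24 h culture, about 10^4–10^6 CFU/mL. Wells receive 100 µL of sample in DMSO: tested samples at 10 mg/mL, standard antibiotic at 30 μg/mL, DMSO as control. Incubation is 37 °C for 24 h. Inhibition zone in mm beyond the 6 mm well is measured three times by caliper and averaged. Three runs, mean ± SD.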

SMILES	zone of inhibition at 10000 µg/mL (Staphylococcus aureus [1]) [mm]	zone of inhibition at 10000 µg/mL (Bacillus subtilis [2]) [mm]	inhibition zone (IZ) (Pseudomonas aeruginosa [3])	inhibition zone (IZ) (Escherichia coli [4])	inhibition zone (IZ) [8]	zone of inhibition at 10000 µg/mL (Aspergillus fumigatus [5]) [mm]	zone of inhibition at 10000 µg/mL (Geotrichum candidum [6]) [mm]	zone of inhibition at 10000 µg/mL (Candida albicans [7]) [mm]	zone of inhibition at 10000 µg/mL (Escherichia coli [4]) [mm]	other results
Cc1cc(C)n(/N=C/c2ccc(F)cc2)c(=O)c1C#N	14.9	15.2	inactive	inactive	inactive	–	–	–	–	inhibition zone (IZ) (Aspergillus fumigatus [5]): inactive; inhibition zone (IZ) (Geotrichum candidum [6]): inactive; inhibition zone (IZ) (Candida albicans [7]): inactive
Cc1cc(C)n(/N=C/c2cccs2)c(=O)c1C#N	14	–	–	inactive	inactive	11	13	12	–	inhibition zone (IZ) (Bacillus subtilis [2]): inactive; zone of inhibition at 10000 µg/mL (Pseudomonas aeruginosa [3]): 14 mm
CCC(C)n1ncn(-c2ccc(N3CCN(c4ccc(OCC5COC(Cn6cncn6)(c6ccc(Cl)cc6Cl)O5)cc4)CC3)cc2)c1=O (centres undefined) [ITRACONAZOLE]	–	–	–	–	–	–	–	–	–	zone of inhibition at 30 µg/mL (Aspergillus fumigatus [9]): 28 mm; zone of inhibition at 30 µg/mL (Geotrichum candidum [10]): 27 mm; zone of inhibition at 30 µg/mL (Candida albicans [11]): 26 mm; zone of inhibition at 30 µg/mL [12]: 22 mm
Clc1ccccc1C(c1ccccc1)(c1ccccc1)n1ccnc1 [CLOTRIMAZOLE]	–	–	–	–	–	–	–	–	–	zone of inhibition at 30 µg/mL (Aspergillus fumigatus [9]): 26 mm; zone of inhibition at 30 µg/mL (Geotrichum candidum [10]): 23 mm; zone of inhibition at 30 µg/mL (Candida albicans [11]): 18 mm; zone of inhibition at 30 µg/mL [12]: 20 mm
CC1(C)S[C@@H]2[C@H](NC(=O)Cc3ccccc3)C(=O)N2[C@H]1C(=O)O [PENICILLIN G]	–	–	–	–	–	–	–	–	–	zone of inhibition at 30 µg/mL (Staphylococcus aureus [13]): 29.5 mm; zone of inhibition at 30 µg/mL (Bacillus subtilis [14]): 32.6 mm; zone of inhibition at 30 µg/mL (Pseudomonas aeruginosa [15]): 28.3 mm; zone of inhibition at 30 µg/mL (Escherichia coli [16]): 33.6 mm
Cc1ccc2nc(Cl)c(/C=N/n3c(C)cc(C)c(C#N)c3=O)cc2c1	–	–	inactive	inactive	inactive	14.5	13.2	12.4	–	inhibition zone (IZ) (Staphylococcus aureus [1]): inactive; inhibition zone (IZ) (Bacillus subtilis [2]): inactive
Cc1cc(C)n(NC(=O)Nc2ccccc2)c(=O)c1C#N	7.2	10.4	inactive	–	inactive	9.2	10.4	7.4	11.4	–
Cc1ccc2c(c1)cc(/C=N/n1c(C)cc(C)c(C#N)c1=O)c1nnnn12	23.2	24.3	inactive	–	inactive	15.2	18.4	15.4	11.2	–
Cc1cc(C)n(N2C(=O)c3ccccc3C2=O)c(=O)c1C#N	24.4	25.4	inactive	–	inactive	19.2	21.4	18.2	10.8	–
Cc1cc(C)n(N)c(=O)c1C#N	14	17	–	–	inactive	–	–	–	22.8	zone of inhibition at 10000 µg/mL (Pseudomonas aeruginosa [3]): 21.4 mm; inhibition zone (IZ) (Aspergillus fumigatus [5]): inactive; inhibition zone (IZ) (Geotrichum candidum [6]): inactive; inhibition zone (IZ) (Candida albicans [7]): inactive
Cc1cc(C)n(/N=C/c2cc3ccccc3n3nnnc23)c(=O)c1C#N	18.6	17.3	inactive	–	inactive	11.2	13.4	11.4	9.3	–
Cc1cc(C)n(/N=C/c2cc3ccccc3nc2Cl)c(=O)c1C#N	–	–	inactive	inactive	inactive	13.3	12.4	10.2	–	inhibition zone (IZ) (Staphylococcus aureus [1]): inactive; inhibition zone (IZ) (Bacillus subtilis [2]): inactive
Cc1cc(C)n(N2C(=O)c3c(Br)c(Br)c(Br)c(Br)c3C2=O)c(=O)c1C#N	26.4	26.4	inactive	–	inactive	22.5	23.5	20.2	12.6	–
Cc1cc(C)n(NC(=O)C(=O)CC(=O)c2cc3ccccc3o2)c(=O)c1C#N	20.4	21.8	inactive	–	inactive	–	–	–	7.4	inhibition zone (IZ) (Aspergillus fumigatus [5]): inactive; inhibition zone (IZ) (Geotrichum candidum [6]): inactive; inhibition zone (IZ) (Candida albicans [7]): inactive
Cc1cc(C)n(NC(=S)Nc2ccccc2)c(=O)c1C#N	15	13.5	inactive	inactive	inactive	10.2	12	11	–	–
Cc1cc(C)n(/N=C/c2c(C)nn(-c3ccccc3)c2Cl)c(=O)c1C#N	–	–	inactive	inactive	inactive	10.3	11.5	13.2	–	inhibition zone (IZ) (Staphylococcus aureus [1]): inactive; inhibition zone (IZ) (Bacillus subtilis [2]): inactive
Cc1cc(C)n(/N=C/c2cn(-c3ccccc3)nc2-c2cc3ccccc3o2)c(=O)c1C#N	21.2	23.2	inactive	–	inactive	14.2	16.5	15.5	11.5	–
CN[C@@H]1[C@H](O[C@H]2[C@H](O[C@H]3[C@H](O)[C@@H](O)[C@H](N=C(N)N)[C@@H](O)[C@@H]3N=C(N)N)O[C@@H](C)[C@]2(O)C=O)O[C@@H](CO)[C@H](O)[C@H]1O [STREPTOMYCIN]	–	–	–	–	–	–	–	–	–	zone of inhibition at 30 µg/mL (Staphylococcus aureus [13]): 25 mm; zone of inhibition at 30 µg/mL (Bacillus subtilis [14]): 29 mm; zone of inhibition at 30 µg/mL (Pseudomonas aeruginosa [15]): 24 mm; zone of inhibition at 30 µg/mL (Escherichia coli [16]): 25 mm
Cc1cc(C)n(N/C=C(\Nn2c(C)cc(C)c(C#N)c2=O)c2ccccc2)c(=O)c1C#N	15	13.5	inactive	–	inactive	10	12	11	11.5	–
COc1ccc(-c2cc(-c3cccs3)nc3sc(C(=O)Nn4c(C)cc(C)c(C#N)c4=O)c(N)c23)cc1	13	14.2	inactive	inactive	inactive	11.1	14	10	–	–
